A selection: hits, their analogues and other compounds. The true share with any hit is near 3.5%.
MrgX1 agonist: agonists of human MrgX1 receptor; Q96LB2; 310,000 compounds, 0.44% hits; MrgX1-HEK293 cells, Fluo-4 calcium fluorescence, agonist mode; stronger effect = higher value; AID 588627; B-score at 10 µM;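 active = calcium response B-score plate-corrected fluorescence ratio at least 3 library SD, with starting fluorescence B-score inside 5 SD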
Target sequence (Q96LB2 whole entry, looked up): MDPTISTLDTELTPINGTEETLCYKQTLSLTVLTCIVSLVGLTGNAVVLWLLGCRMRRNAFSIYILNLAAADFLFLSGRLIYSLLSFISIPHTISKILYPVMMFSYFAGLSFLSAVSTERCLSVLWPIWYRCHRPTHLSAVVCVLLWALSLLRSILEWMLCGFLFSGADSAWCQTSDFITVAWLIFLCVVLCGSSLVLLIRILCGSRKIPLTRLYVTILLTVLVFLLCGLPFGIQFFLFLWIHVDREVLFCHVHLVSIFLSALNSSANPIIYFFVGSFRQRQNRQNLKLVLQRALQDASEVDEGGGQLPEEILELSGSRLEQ
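Material: MrgX1-expressing HEK293 cells / Dosing: compound as first of three additions / Incubation: overnight seeding, then 1 h dark dye loading / Signal: Fluo-4 NW calcium fluorescence / Evaluation: B-scored fluorescence response ratio / Benchmarks: positive and negative control wells on each plate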
MrgX1 PAM: allosterically activates human MrgX1 receptor signaling; B-score at 10 µM; 310,000 compounds, 0.63% hits; MrgX1-HEK293, Fluo-4 calcium flux, FDSS; stronger effect = higher value; Q96LB2;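 active = plate-corrected calcium response at least 3 library SD above typical, normal starting fluorescence, not activating the receptor alone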;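 also: compound read alongside a low EC10 to EC30 dose of BAM8-22 agonist; peak minus trough fluorescence over baseline measured at the second addition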
RGS4 pot: RGS4 potentiation or activation | HEK293 M3R/inducible RGS4, carbachol calcium flux Fluo4; stronger effect = lower value | B-score at 10 µM | 310,000 compounds, 0.92% hits;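 active = B-score of the integrated calcium signal more than 4 SD below the library mean, with starting fluorescence not abnormally high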;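 also: negative B-score means reduced calcium response which marks RGS4 activation or potentiation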
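System: HEK293 FlpIn-TREx cells, stable M3R, doxycycline-inducible RGS4. Timing: overnight RGS4 induction, 30 min dye load 37 °C, 20 min compound RT. Also added: carbachol, ECmax concentration. Measured by: Fluo4 fluorescence kinetic imaging of calcium. Evaluation: integrated calcium ratio converted to B score.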
RGS4 inh: inhibitors of human RGS4 | 310,000 compounds, 0.45% hits | HEK293 M3R/RGS4 inducible, Fluo-4 calcium flux; stronger effect = higher value; triggered by carbachol at its EC20 | B-score at 10 µM;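 active = B-score, a plate-corrected calcium signal, over three deviations above library mean, with baseline fluorescence within five deviations of library mean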;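 also: RGS4 expression induced by doxycycline in cells with stable M3 receptor; B-score is computed from the integrated fluorescence ratio over baseline after carbachol; higher B-score means a larger calcium signal and so more RGS4 inhibition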
Target sequence (P49798 whole entry, looked up): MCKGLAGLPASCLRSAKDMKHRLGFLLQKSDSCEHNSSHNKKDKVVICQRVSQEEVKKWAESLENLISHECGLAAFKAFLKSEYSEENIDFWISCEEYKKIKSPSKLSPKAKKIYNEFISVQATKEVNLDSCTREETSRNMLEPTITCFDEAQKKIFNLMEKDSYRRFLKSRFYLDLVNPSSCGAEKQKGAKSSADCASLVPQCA
MrgX1 antag: human MrgX1 receptor antagonism, primary screen; MRGX1-HEK293 calcium flux, Fluo-4, BAM8-22 antagonism; stronger effect = lower value; B-score at 10 µM; 310,000 compounds, 1.3% hits; AID 588676;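 active = calcium-response B-score plate-corrected more than 3 library SD below zero, starting fluorescence within 5 deviations, no agonist response on first addition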;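 also: peak minus trough fluorescence over baseline after final BAM8-22 challenge near maximal dose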
Large screens that a line does not name were inactive.

CCNC(=S)NNC(=O)c1cccnc1	MrgX1 antag -5.28
CN1CCc2c(sc3c2C(=O)NC(c2cn(Cc4ccccc4)c4ccccc24)N3)C1 (configuration not stated)	MrgX1 agonist 28.8
Cc1cc(/C=N/n2cnnc2)c(C)n1-c1ccc(Cl)cc1	none
COc1cc([N+](=O)[O-])cc(/C=C2/SC(=S)N(Cc3ccccc3)C2=O)c1O	MrgX1 agonist 43, RGS4 pot -7.6
Cn1cc(S(=O)(=O)N2CCCC2)cc1C(=O)NCCc1ccccc1	none
CCC(C)NS(=O)(=O)c1ccc(S(=O)(=O)N(CCc2ccc(OC)c(OC)c2)Cc2cccs2)cc1 (configuration not stated)	none
CC1CCN(S(=O)(=O)N2CCN(C(=O)c3ccc4c(c3)OCO4)CC2)CC1	none
Cc1ccc(S(=O)(=O)N2CCN(C)CC2)cc1[N+](=O)[O-]	MrgX1 antag -4.91
O=S(=O)(c1ccc(Br)cc1)N1CCCN(Cc2cccc(F)c2)CC1	RGS4 pot -8.31
COc1ccc(-c2cc([C@H]3[C@@H]4C=CCC[C@@]4(C)C(=O)N3Cc3ccccc3)ccc2F)cc1	MrgX1 antag -5.4
O=C(NCCCN1CCCC1)c1ccc2c(c1)N(Cc1cccc(Cl)c1)C(=O)c1ccccc1S2=O (configuration not stated)	none
Cc1ccc(NS(=O)(=O)c2cc([N+](=O)[O-])ccc2N/N=C/c2sc(N3CCOCC3)nc2-c2ccccc2)c(C)c1	MrgX1 antag -9.43
COc1ccc(Cc2nnc(SCC(=O)N(C)CC(=O)Nc3ccc(C)cc3)o2)cc1	MrgX1 antag -4.6
CN(C1CCCCC1)S(=O)(=O)c1cc2c(cc1Cl)NC(=O)CO2	none
O=C(NCCN1CCN(C(=O)c2ccc(F)cc2)CC1)C(=O)NCc1ccccc1	none
CCN(CC)CCCN1C=C2C(=O)C(C)(OC(=O)CCC(=O)OC)C(=O)C=C2C=C1C1CC1 (configuration not stated)	MrgX1 antag -5.49
CCc1nnc(NS(=O)(=O)c2ccc(NC(=S)NC(=O)/C=C/c3ccccc3)cc2)s1	none
NC(N)=N/N=C/c1ccc(OS(=O)(=O)c2ccccc2)cc1	MrgX1 agonist 30, RGS4 pot -8.4
CN1CCN(CC#CCn2c3ccccc3c3ccccc32)CC1	RGS4 pot -7.1
Cc1ccccc1SCC(=O)Nc1cc(C(F)(F)F)ccc1N1CCOCC1	MrgX1 PAM 11
COC(=O)CN1C(=O)N/C(=C/c2ccc(OC)cc2)C1=O	MrgX1 agonist 42.7
CCN(CCCc1ccccc1)CCCc1ccccc1	none
CSc1nc(N)nc(-c2cccs2)c1C#N	none
O=C(NCCCN1CCOCC1)c1cc(-c2cccc(Br)c2)nc2ccccc12	none
CC(=O)c1ccc(NC(=O)c2ccc3nc(-c4ccco4)c(-c4ccco4)nc3c2)cc1	MrgX1 antag -6.7
COc1cccc(NC(=O)C2CCN(S(=O)(=O)c3ccc4c(c3)C(C)(C)C(=O)N4C)CC2)c1	none
CCN(c1ccc(NC(=O)c2cccc(S(=O)(=O)N3CCN(C)CC3)c2)cc1)C(C)C	none
CC(NC(=O)CN(C)CC(=O)Nc1ccc(Cl)c(C(F)(F)F)c1)c1ccccc1 (configuration not stated)	none
CCC(CC)C1=NN2C(=N)/C(=C/c3ccc(OC(=O)c4ccco4)cc3)C(=O)N=C2S1	none
OCCn1ccc(-c2ccccc2OCc2ccc(F)cc2)n1	none
Cc1nc(Cl)c(C#N)cc1-c1ccccc1	none
CCn1cc(C(=O)O)c(=O)c2cc(F)c(N/N=C/c3ccccc3[N+](=O)[O-])cc21	RGS4 pot -9.36
COc1ccc(/C=N/NC(=O)c2cc3c(ccc4ccccc43)o2)c(OC)c1	RGS4 pot -8 (no result: MrgX1 agonist, MrgX1 PAM, MrgX1 antag)
COc1cccc(-c2nc(N3CCC(C)CC3)c3ccccc3n2)c1O	RGS4 pot -7.12
CCCCn1c2ccc(C)cc2c2nnc(SCCN3CCCCC3)nc21	RGS4 pot -12.2
CCCC(C(=O)NCc1ccco1)N(C(=O)CNS(=O)(=O)c1ccc(Cl)cc1)C1CCCC1 (configuration not stated)	MrgX1 antag -6.74
CCN(CC)CCNC(=O)c1ccc(NC(=O)c2cccc(S(=O)(=O)N3c4ccccc4CC3C)c2)cc1 (configuration not stated)	RGS4 pot -8.45
CC1CCCCN1S(=O)(=O)c1ccc2c(c1)CCN2C(=O)C1CC1 (configuration not stated)	none
COc1cc2c(cc1OC)C1(C)N(CC2)C(C(C)=O)=NN1c1ccc(Cl)cc1 (configuration not stated)	none
CN1CCN(C2=C(Cl)C(=O)C(c3cnc(N4CCCCC4)s3)=C(Cl)C2=O)CC1	RGS4 pot -7.12
Cc1cccc(C(=O)O/N=C2/CC3CCC2(C)C3(C)C)c1 (configuration not stated)	MrgX1 PAM 8.2
c1ccc(C[n+]2ccc3ccccc3c2)cc1	RGS4 pot -7.9
O=C(CCNC(=O)C1CCN(S(=O)(=O)c2ccccc2)CC1)NCCc1cccc(F)c1	none
c1ccc(Nc2nc(N3CCCC3)nc(N3CCCC3)n2)cc1	none
CC(C)(C)C(=O)c1sc2nc(-c3cccs3)cc(C(F)(F)F)c2c1N	RGS4 pot -9.68
COc1cc(/C=C2/C(=O)NN(c3ccc(Cl)cc3)C2=O)cc(Br)c1O	MrgX1 agonist 32.7
CC(=O)Oc1ccc(/C=C2/SC(=S)N(Cc3ccccc3)C2=O)cc1	none
NC(=O)C1CCN(c2cc(Cl)nc(N)n2)CC1	none
CCOc1ccc(N(CC(=O)NC2CCCCC2)C(=O)CNC(=O)c2cccs2)cc1	none
COC(=O)c1ccc(C(=O)NC2CCCc3c2cnn3-c2cc(F)cc(F)c2)nc1 (configuration not stated)	none
COc1ccc(CNC(=O)C(c2cccs2)N(Cc2ccco2)C(=O)Cc2cccs2)cc1 (configuration not stated)	RGS4 pot -7.36
O=C1NC(c2ccco2)Nc2sc3c(c21)CCN(Cc1ccccc1)C3 (configuration not stated)	MrgX1 agonist 30 (no result: RGS4 pot, RGS4 inh)
O=C(/C(=C(\[O-])c1ccccc1)[n+]1ccc2ccccc2c1)c1ccccc1	none
COc1cc(OC)c(NC(=O)N2CCOCC2)cc1Cl	none
O=C(c1cccc(C(F)(F)F)c1)C1CCCN(Cc2cccc(OCCO)c2)C1 (configuration not stated)	RGS4 pot -7
S=c1nc(NCCc2ccccc2Cl)c2ccccc2[nH]1	none
CCC(C)CCN1C(Nc2ccccc2)=NC[C@@H]1Cc1ccccc1 (some centres not stated)	none
Cc1c(CCC(=O)NCCCCCC(=O)O)c(=O)oc2c(C)c3oc4c(c3cc12)CCCC4	none

Screening results as filed in PubChem BioAssay.
